Assay results as given in ChEMBL document CHEMBL1155222, “Synthesis and anticancer activity of N-bis(trifluoromethyl)alkyl-N'-thiazolyl and N-bis(trifluoromethyl)alkyl-N'-benzothiazolyl ureas” (2009).

How the values were obtained:
Assay type in all cases: functional
IGROV-1 = assay: Anticancer activity against human IGROV1 cells after 48 hrs by sulforhodamine B assay; conditions: IGROV-1, 48 h
Outline: (§1)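 NCI 60-cell-line screen. Cells grown in RPMI 1640 with 5% FBS and 2 mM L-glutamine, plated at 5000–40,000 cells/well, and preincubated 24 h at 37 °C under 5% CO2. Compounds were taken from DMSO stocks and tested at five final concentrations, 10^-4 to 10^-8 M, for 48 h. Cells were TCA-fixed, stained with 0.4% SRB, and read at 515 nm. GI50, TGI and LC50 were derived as log molar values.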

UACC-62 = assay: Anticancer activity against human UACC62 cells after 48 hrs by sulforhodamine B assay; conditions: UACC-62, 48 h
Outline: (§2)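 NCI 60-cell-line panel; cells grown in RPMI 1640 with 5% FBS and 2 mM L-glutamine, plated at 5000–40,000 cells/well and preincubated 24 h at 37 °C, 5% CO2. Compounds came from DMSO stocks diluted in medium with gentamicin and were tested at five final concentrations, 10^-4 to 10^-8 M, for 48 h. Cells were fixed with TCA, stained with SRB and read at 515 nm. GI50, TGI and LC50 were derived as log molar values.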

SW-620 = assay: Anticancer activity against human SW620 cells after 48 hrs by sulforhodamine B assay; conditions: SW-620, 48 h; outline: as §2
OVCAR-4 = assay: Anticancer activity against human OVCAR4 cells after 48 hrs by sulforhodamine B assay; conditions: OVCAR-4, 48 h; outline: as §1
OVCAR-8 = assay: Anticancer activity against human OVCAR8 cells after 48 hrs by sulforhodamine B assay; conditions: OVCAR-8, 48 h; outline: as §1
786-0 = assay: Anticancer activity against human 786-0 cells after 48 hrs by sulforhodamine B assay; conditions: 786-0, 48 h; outline: as §1
LOX IMVI = assay: Anticancer activity against human LOXIMVI cells after 48 hrs by sulforhodamine B assay; outline: as §1
SK-MEL-2 = assay: Anticancer activity against human SK-MEL-2 cells after 48 hrs by sulforhodamine B assay; conditions: SK-MEL-2, 48 h; outline: as §1
T47D = assay: Anticancer activity against human T47D cells after 48 hrs by sulforhodamine B assay; outline: as §2
ACHN = assay: Anticancer activity against human ACHN cells after 48 hrs by sulforhodamine B assay; outline: as §1
EKVX = assay: Anticancer activity against human EKVX cells after 48 hrs by sulforhodamine B assay; outline: as §1
[1] = Anticancer activity against human Hs 578T cells after 48 hrs by sulforhodamine B assay; outline: as §1
HCC 2998 = assay: Anticancer activity against human HCC2998 cells after 48 hrs by sulforhodamine B assay; conditions: HCC 2998, 48 h; outline: as §1
DU-145 = assay: Anticancer activity against human DU145 cells after 48 hrs by sulforhodamine B assay; conditions: DU-145, 48 h; outline: as §1
SNB-75 = assay: Anticancer activity against human SNB75 cells after 48 hrs by sulforhodamine B assay; conditions: SNB-75, 48 h; outline: as §2
TK-10 = assay: Anticancer activity against human TK10 cells after 48 hrs by sulforhodamine B assay; conditions: TK-10, 48 h; outline: as §2
A549 = assay: Anticancer activity against human A549 cells after 48 hrs by sulforhodamine B assay; conditions: A549, 48 h; outline: as §1
MOLT-4 = assay: Anticancer activity against human MOLT4 cells after 48 hrs by sulforhodamine B assay; conditions: MOLT-4, 48 h; outline: as §1
SNB-19 = assay: Anticancer activity against human SNB19 cells after 48 hrs by sulforhodamine B assay; conditions: SNB-19, 48 h; outline: as §2
KM12 = assay: Anticancer activity against human KM12 cells after 48 hrs by sulforhodamine B assay; conditions: KM12, 48 h; outline: as §1
HCT-15 = assay: Anticancer activity against human HCT15 cells after 48 hrs by sulforhodamine B assay; conditions: HCT-15, 48 h; outline: as §1
MCF7 = assay: Anticancer activity against human MCF7 cells after 48 hrs by sulforhodamine B assay; conditions: MCF7, 48 h; outline: as §1
UO-31 = assay: Anticancer activity against human UO31 cells after 48 hrs by sulforhodamine B assay; conditions: UO-31, 48 h; outline: as §2
MDA-N = assay: Anticancer activity against human MDA-N cells after 48 hrs by sulforhodamine B assay; outline: as §1
CCRF-CEM = assay: Anticancer activity against human CCRF-CEM cells after 48 hrs by sulforhodamine B assay; outline: as §1
NCI-H522 = assay: Anticancer activity against human NCI-H522 cells after 48 hrs by sulforhodamine B assay; conditions: NCI-H522, 48 h; outline: as §1
BT-549 = assay: Anticancer activity against human BT549 cells after 48 hrs by sulforhodamine B assay; conditions: BT-549, 48 h; outline: as §1
A498 = assay: Anticancer activity against human A498 cells after 48 hrs by sulforhodamine B assay; conditions: A498, 48 h; outline: as §1
CAKI-1 = assay: Anticancer activity against human Caki1 cells after 48 hrs by sulforhodamine B assay; conditions: CAKI-1, 48 h; outline: as §1
SR = assay: Anticancer activity against human SR cells after 48 hrs by sulforhodamine B assay; outline: as §2
SF-539 = assay: Anticancer activity against human SF539 cells after 48 hrs by sulforhodamine B assay; conditions: SF-539, 48 h; outline: as §1
NCI-H226 = assay: Anticancer activity against human NCI-H226 cells after 48 hrs by sulforhodamine B assay; conditions: NCI-H226, 48 h; outline: as §1
RXF 393 = assay: Anticancer activity against human RXF393 cells after 48 hrs by sulforhodamine B assay; conditions: RXF 393, 48 h; outline: as §1
SK-OV-3 = assay: Anticancer activity against human SKOV3 cells after 48 hrs by sulforhodamine B assay; conditions: SK-OV-3, 48 h; outline: as §1
SN12C = assay: Anticancer activity against human SN12C cells after 48 hrs by sulforhodamine B assay; outline: as §2
K562 = assay: Anticancer activity against human K562 cells after 48 hrs by sulforhodamine B assay; conditions: K562, 48 h; outline: as §1
PC-3 = assay: Anticancer activity against human PC3 cells after 48 hrs by sulforhodamine B assay; conditions: PC-3, 48 h; outline: as §1
SF-295 = assay: Anticancer activity against human SF295 cells after 48 hrs by sulforhodamine B assay; conditions: SF-295, 48 h; outline: as §1
NCI/ADR-RES = assay: Anticancer activity against human NCI/ADR-RES cells after 48 hrs by sulforhodamine B assay; outline: as §1
SK-MEL-28 = assay: Anticancer activity against human SK-MEL-28 cells after 48 hrs by sulforhodamine B assay; conditions: SK-MEL-28, 48 h; outline: as §1
M14 = assay: Anticancer activity against human M14 cells after 48 hrs by sulforhodamine B assay; conditions: M14, 48 h; outline: as §1
NCI-H460 = assay: Anticancer activity against human NCI-H460 cells after 48 hrs by sulforhodamine B assay; conditions: NCI-H460, 48 h; outline: as §1
SK-MEL-5 = assay: Anticancer activity against human SK-MEL-5 cells after 48 hrs by sulforhodamine B assay; conditions: SK-MEL-5, 48 h; outline: as §1
MDA-MB-231 = assay: Anticancer activity against human MDA-MB-231 cells after 48 hrs by sulforhodamine B assay; conditions: MDA-MB-231, 48 h; outline: as §1
NCI-H322M = assay: Anticancer activity against human NCI-H322M cells after 48 hrs by sulforhodamine B assay; outline: as §1

Work on `O=C(Nc1nc2ccccc2s1)NC(C(F)(F)F)C(F)(F)F` yielded a GI50 (IGROV-1) of 38 µM, a GI50 (UACC-62) of 24.5 µM and a GI50 (SW-620) of 33.9 µM. It also gave a GI50 (OVCAR-4) of 28.8 µM, a GI50 (OVCAR-8) of 33.9 µM and a GI50 (786-0) of 28.8 µM. It also gave a GI50 (LOX IMVI) of 22.9 µM, a GI50 (SK-MEL-2) of 22.9 µM and a GI50 (T47D) of 17 µM. The GI50 (ACHN) was 28.2 µM, the GI50 (EKVX) was 20.9 µM and the GI50 [1] was 26.9 µM. The GI50 (HCC 2998) was 20 µM, the GI50 (DU-145) was 30.2 µM and the GI50 (SNB-75) was 17 µM. The GI50 (TK-10) was 31.6 µM, the GI50 (A549) was 26.9 µM and the GI50 (MOLT-4) was 29.5 µM. It also gave a GI50 (SNB-19) of 35.5 µM, a GI50 (KM12) of 29.5 µM and a GI50 (HCT-15) of 25.7 µM. For the same molecule, the GI50 (MCF7) was 28.2 µM, the GI50 (UO-31) was 3.24 µM and the GI50 (MDA-N) was 23.4 µM. It also gave a GI50 (CCRF-CEM) of 33.1 µM, a GI50 (NCI-H522) of 14.1 µM and a GI50 (BT-549) of 28.2 µM. The GI50 (A498) was 20 µM, the GI50 (CAKI-1) was 28.8 µM and the GI50 (SR) was 25.7 µM. The GI50 (SF-539) was 26.9 µM, the GI50 (NCI-H226) was 25.7 µM and the GI50 (RXF 393) was 28.2 µM. It also gave a GI50 (SK-OV-3) of 30.9 µM, a GI50 (SN12C) of 14.1 µM and a GI50 (K562) of 25.1 µM. For the same molecule, the GI50 (PC-3) was 25.1 µM, the GI50 (SF-295) was 23.4 µM and the GI50 (NCI/ADR-RES) was 27.5 µM. The GI50 (SK-MEL-28) was 35.5 µM, the GI50 (M14) was 19.1 µM and the GI50 (NCI-H460) was 22.4 µM. It also gave a GI50 (SK-MEL-5) of 15.5 µM, a GI50 (MDA-MB-231) of 22.4 µM and a GI50 (NCI-H322M) of 18.2 µM.

Molecule `CCC(NC(=O)Nc1nccs1)(C(F)(F)F)C(F)(F)F` has a GI50 (IGROV-1) greater than 100 µM, a GI50 (UACC-62) of 40.7 µM and a GI50 (SW-620) of 83.2 µM. The GI50 (OVCAR-4) was 83.2 µM, the GI50 (OVCAR-8) was 53.7 µM and the GI50 (786-0) was greater than 100 µM. For the same molecule, the GI50 (LOX IMVI) was 72.4 µM, the GI50 (SK-MEL-2) was 20 µM and the GI50 (T47D) was 38.9 µM. It also gave a GI50 (ACHN) of 61.7 µM, a GI50 (EKVX) of 35.5 µM and a GI50 [1] of 52.5 µM. It also gave a GI50 (HCC 2998) of 74.1 µM, a GI50 (DU-145) of 69.2 µM and a GI50 (SNB-75) of 19.5 µM. For the same molecule, the GI50 (TK-10) was 31.6 µM, the GI50 (A549) was 44.7 µM and the GI50 (MOLT-4) was 30.9 µM. The GI50 (SNB-19) was greater than 100 µM, the GI50 (KM12) was 46.8 µM and the GI50 (HCT-15) was 53.7 µM. For the same molecule, the GI50 (MCF7) was 42.7 µM, the GI50 (UO-31) was 95.5 µM and the GI50 (MDA-N) was 60.3 µM. It also gave a GI50 (CCRF-CEM) of 19.5 µM, a GI50 (NCI-H522) of 38 µM and a GI50 (BT-549) of 40.7 µM. For the same molecule, the GI50 (A498) was 46.8 µM, the GI50 (CAKI-1) was 83.2 µM and the GI50 (SR) was 30.2 µM. It also gave a GI50 (SF-539) greater than 100 µM, a GI50 (NCI-H226) of 70.8 µM and a GI50 (RXF 393) of 83.2 µM. It also gave a GI50 (SK-OV-3) greater than 100 µM, a GI50 (SN12C) of 55 µM and a GI50 (K562) of 34.7 µM. For the same molecule, the GI50 (PC-3) was 0.0794 µM, the GI50 (SF-295) was 52.5 µM and the GI50 (NCI/ADR-RES) was 29.5 µM. It also gave a GI50 (SK-MEL-28) of 72.4 µM, a GI50 (M14) of 38 µM and a GI50 (NCI-H460) of 38.9 µM. It also gave a GI50 (SK-MEL-5) of 33.9 µM, a GI50 (MDA-MB-231) of 85.1 µM and a GI50 (NCI-H322M) greater than 100 µM.
